Source: ChEMBL document CHEMBL1773037, “Evaluation of superior BACE1 cleavage sequences containing unnatural amino acids” (Bioorg Med Chem, 2011)
Activity calls are given as the source filed them. The calls are words filed in the database; no cut-off is given here. Non-standard residues stand in square brackets, D forms with d. Residues, ends and D or L forms follow the SMILES beside them. 2Thi = N[C@@H](Cc1cccs1)C(=O)O; Cha = N[C@@H](CC1CCCCC1)C(=O)O; Cit = NC(=O)NCCC[C@H](N)C(=O)O; Phg = N[C@H](C(=O)O)c1ccccc1; Tle = CC(C)(C)[C@H](N)C(=O)O; Nva = CCC[C@H](N)C(=O)O; Abu = CC[C@H](N)C(=O)O

Columns and labels:
[1] = molecular target: Beta-secretase 1 (Homo sapiens) (UniProt P56817); assay: Activity of recombinant BACE assessed as retention time of substrate by HPLC method
[2] = molecular target: Beta-secretase 1 (Homo sapiens) (UniProt P56817); assay: Activity of recombinant BACE assessed as substrate cleavage at 300 uM after 3 hrs by HPLC analysis
Method in brief: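 Individually synthesized, purified substrates at 300 µM in 40 mM AcONa buffer, pH 4.5, 37 °C. rBACE1 used at 60 nM (P1, P4 substrates), 30 nM (P2, P3 substrates) or 10 nM (P1' substrates and the dodecapeptide). Aliquots taken at 0, 1 and 3 h, quenched with 7 M GuHCl, and the decrease in each substrate peak monitored by HPLC.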

[3] = molecular target: Beta-secretase 1 (Homo sapiens) (UniProt P56817); assay: Activity of recombinant BACE assessed as retention time of C-terminal fragment by HPLC method

Beta-secretase 1 (Homo sapiens), sequence (P56817 whole entry, the tested form may be a part): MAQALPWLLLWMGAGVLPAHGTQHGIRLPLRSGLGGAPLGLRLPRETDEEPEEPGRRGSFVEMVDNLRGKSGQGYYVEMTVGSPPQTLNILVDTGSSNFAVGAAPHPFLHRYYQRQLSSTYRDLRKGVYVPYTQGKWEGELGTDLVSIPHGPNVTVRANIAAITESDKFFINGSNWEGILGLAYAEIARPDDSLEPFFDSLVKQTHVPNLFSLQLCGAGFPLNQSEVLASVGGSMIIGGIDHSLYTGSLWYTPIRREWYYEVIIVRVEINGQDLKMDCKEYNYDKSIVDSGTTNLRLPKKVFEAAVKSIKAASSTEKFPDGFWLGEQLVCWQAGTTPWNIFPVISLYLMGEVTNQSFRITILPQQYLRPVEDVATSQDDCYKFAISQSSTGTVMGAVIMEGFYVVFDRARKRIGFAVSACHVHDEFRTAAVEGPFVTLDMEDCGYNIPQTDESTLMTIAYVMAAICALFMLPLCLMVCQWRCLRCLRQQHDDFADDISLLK

Row | retention time [1] | Activity [2] | retention time [3] | Structure (SMILES)
1 | 0.502 h | 50% | – | CC[C@H](C)[C@H](N)C(=O)N[C@@H](CO)C(=O)N[C@@H](CCC(=O)O)C(=O)N[C@H](C(=O)N[C@@H](CC(N)=O)C(=O)N[C@@H](Cc1ccccc1)C(=O)N[C@@H](CC(=O)O)C(=O)N[C@@H](C)C(=O)N[C@@H](CCC(=O)O)C(=O)N[C@@H](Cc1ccccc1)C(=O)N[C@@H](CCCNC(=N)N)C(=O)N[C@@H](Cc1cnc[nH]1)C(N)=O)C(C)C (H-ISEVNFDAEFRH-NH2)
2 | 0.622 h | Active | – | CC[C@H](C)[C@H](N)C(=O)N[C@@H](CO)C(=O)N[C@@H](CCC(=O)O)C(=O)N[C@H](C(=O)N[C@@H](CC(N)=O)C(=O)N[C@@H](CC(C)C)C(=O)N[C@@H](CCSC)C(=O)N[C@@H](C)C(=O)N[C@@H](CCC(=O)O)C(=O)N[C@@H](Cc1ccccc1)C(=O)N[C@@H](CCCNC(=N)N)C(=O)N[C@@H](Cc1cnc[nH]1)C(N)=O)C(C)C (H-ISEVNLMAEFRH-NH2)
3 | 0.585 h | Active | – | CC[C@H](NC(=O)[C@H](CC(C)C)NC(=O)[C@H](CC(N)=O)NC(=O)[C@@H](NC(=O)[C@H](CCC(=O)O)NC(=O)[C@H](CO)NC(=O)[C@@H](N)[C@@H](C)CC)C(C)C)C(=O)N[C@@H](C)C(=O)N[C@@H](CCC(=O)O)C(=O)N[C@@H](Cc1ccccc1)C(=O)N[C@@H](CCCNC(=N)N)C(=O)N[C@@H](Cc1cnc[nH]1)C(N)=O (H-ISEVNL[Abu]AEFRH-NH2)
4 | 0.622 h | Active | – | CCC[C@H](NC(=O)[C@H](CC(C)C)NC(=O)[C@H](CC(N)=O)NC(=O)[C@@H](NC(=O)[C@H](CCC(=O)O)NC(=O)[C@H](CO)NC(=O)[C@@H](N)[C@@H](C)CC)C(C)C)C(=O)N[C@@H](C)C(=O)N[C@@H](CCC(=O)O)C(=O)N[C@@H](Cc1ccccc1)C(=O)N[C@@H](CCCNC(=N)N)C(=O)N[C@@H](Cc1cnc[nH]1)C(N)=O (H-ISEVNL[Nva]AEFRH-NH2)
5 | 0.409 h | Active | 0.217 h | CC[C@H](NC(=O)[C@H](CC(N)=O)NC(=O)[C@@H](NC(=O)[C@H](CCC(=O)O)NC(=O)[C@H](CO)NC(=O)[C@@H](N)[C@@H](C)CC)C(C)C)C(=O)N[C@@H](CC(=O)O)C(=O)N[C@@H](C)C(=O)N[C@@H](CCC(=O)O)C(=O)N[C@@H](Cc1ccccc1)C(=O)N[C@@H](CCCNC(=N)N)C(=O)N[C@@H](Cc1cnc[nH]1)C(N)=O (H-ISEVN[Abu]DAEFRH-NH2)
6 | 0.573 h | – | 0.217 h | CC[C@H](C)[C@H](N)C(=O)N[C@@H](CO)C(=O)N[C@@H](CCC(=O)O)C(=O)N[C@H](C(=O)N[C@@H](CC(N)=O)C(=O)N[C@@H](CC1CCCCC1)C(=O)N[C@@H](CC(=O)O)C(=O)N[C@@H](C)C(=O)N[C@@H](CCC(=O)O)C(=O)N[C@@H](Cc1ccccc1)C(=O)N[C@@H](CCCNC(=N)N)C(=O)N[C@@H](Cc1cnc[nH]1)C(N)=O)C(C)C (H-ISEVN[Cha]DAEFRH-NH2)
7 | 0.344 h | Active | 0.217 h | CC[C@H](C)[C@H](N)C(=O)N[C@@H](CO)C(=O)N[C@@H](CCC(=O)O)C(=O)N[C@H](C(=O)N[C@@H](CC(N)=O)C(=O)N[C@@H](CCCNC(N)=O)C(=O)N[C@@H](CC(=O)O)C(=O)N[C@@H](C)C(=O)N[C@@H](CCC(=O)O)C(=O)N[C@@H](Cc1ccccc1)C(=O)N[C@@H](CCCNC(=N)N)C(=O)N[C@@H](Cc1cnc[nH]1)C(N)=O)C(C)C (H-ISEVN[Cit]DAEFRH-NH2)
8 | 0.45 h | Active | 0.217 h | CCC[C@H](NC(=O)[C@H](CC(N)=O)NC(=O)[C@@H](NC(=O)[C@H](CCC(=O)O)NC(=O)[C@H](CO)NC(=O)[C@@H](N)[C@@H](C)CC)C(C)C)C(=O)N[C@@H](CC(=O)O)C(=O)N[C@@H](C)C(=O)N[C@@H](CCC(=O)O)C(=O)N[C@@H](Cc1ccccc1)C(=O)N[C@@H](CCCNC(=N)N)C(=O)N[C@@H](Cc1cnc[nH]1)C(N)=O (H-ISEVN[Nva]DAEFRH-NH2)
9 | 0.459 h | Active | 0.217 h | CC[C@H](C)[C@H](N)C(=O)N[C@@H](CO)C(=O)N[C@@H](CCC(=O)O)C(=O)N[C@H](C(=O)N[C@@H](CC(N)=O)C(=O)N[C@H](C(=O)N[C@@H](CC(=O)O)C(=O)N[C@@H](C)C(=O)N[C@@H](CCC(=O)O)C(=O)N[C@@H](Cc1ccccc1)C(=O)N[C@@H](CCCNC(=N)N)C(=O)N[C@@H](Cc1cnc[nH]1)C(N)=O)c1ccccc1)C(C)C (H-ISEVN[Phg]DAEFRH-NH2)
10 | 0.479 h | – | 0.217 h | CC[C@H](C)[C@H](N)C(=O)N[C@@H](CO)C(=O)N[C@@H](CCC(=O)O)C(=O)N[C@H](C(=O)N[C@@H](CC(N)=O)C(=O)N[C@H](C(=O)N[C@@H](CC(=O)O)C(=O)N[C@@H](C)C(=O)N[C@@H](CCC(=O)O)C(=O)N[C@@H](Cc1ccccc1)C(=O)N[C@@H](CCCNC(=N)N)C(=O)N[C@@H](Cc1cnc[nH]1)C(N)=O)C(C)(C)C)C(C)C (H-ISEVN[Tle]DAEFRH-NH2)
11 | 0.551 h | Active | – | CC[C@H](C)[C@H](N)C(=O)N[C@@H](CO)C(=O)N[C@@H](CCC(=O)O)C(=O)N[C@H](C(=O)N[C@@H](Cc1cccs1)C(=O)N[C@@H](CC(C)C)C(=O)N[C@@H](CC(=O)O)C(=O)N[C@@H](C)C(=O)N[C@@H](CCC(=O)O)C(=O)N[C@@H](Cc1ccccc1)C(=O)N[C@@H](CCCNC(=N)N)C(=O)N[C@@H](Cc1cnc[nH]1)C(N)=O)C(C)C (H-ISEV[2Thi]LDAEFRH-NH2)
12 | 0.521 h | Active | – | CCC[C@H](NC(=O)[C@@H](NC(=O)[C@H](CCC(=O)O)NC(=O)[C@H](CO)NC(=O)[C@@H](N)[C@@H](C)CC)C(C)C)C(=O)N[C@@H](CC(C)C)C(=O)N[C@@H](CC(=O)O)C(=O)N[C@@H](C)C(=O)N[C@@H](CCC(=O)O)C(=O)N[C@@H](Cc1ccccc1)C(=O)N[C@@H](CCCNC(=N)N)C(=O)N[C@@H](Cc1cnc[nH]1)C(N)=O (H-ISEV[Nva]LDAEFRH-NH2)
13 | 0.496 h | Active | – | CCC[C@H](NC(=O)[C@H](CCC(=O)O)NC(=O)[C@H](CO)NC(=O)[C@@H](N)[C@@H](C)CC)C(=O)N[C@@H](CC(N)=O)C(=O)N[C@@H](CC(C)C)C(=O)N[C@@H](CC(=O)O)C(=O)N[C@@H](C)C(=O)N[C@@H](CCC(=O)O)C(=O)N[C@@H](Cc1ccccc1)C(=O)N[C@@H](CCCNC(=N)N)C(=O)N[C@@H](Cc1cnc[nH]1)C(N)=O (H-ISE[Nva]NLDAEFRH-NH2)
14 | 0.474 h | Active | – | CC[C@H](C)[C@H](N)C(=O)N[C@@H](CO)C(=O)N[C@@H](CCCNC(N)=O)C(=O)N[C@H](C(=O)N[C@@H](CC(N)=O)C(=O)N[C@@H](CC(C)C)C(=O)N[C@@H](CC(=O)O)C(=O)N[C@@H](C)C(=O)N[C@@H](CCC(=O)O)C(=O)N[C@@H](Cc1ccccc1)C(=O)N[C@@H](CCCNC(=N)N)C(=O)N[C@@H](Cc1cnc[nH]1)C(N)=O)C(C)C (H-IS[Cit]VNLDAEFRH-NH2)
15 | 0.582 h | Active | – | CC[C@H](C)[C@H](N)C(=O)N[C@@H](CO)C(=O)N[C@H](C(=O)N[C@H](C(=O)N[C@@H](CC(N)=O)C(=O)N[C@@H](CC(C)C)C(=O)N[C@@H](CC(=O)O)C(=O)N[C@@H](C)C(=O)N[C@@H](CCC(=O)O)C(=O)N[C@@H](Cc1ccccc1)C(=O)N[C@@H](CCCNC(=N)N)C(=O)N[C@@H](Cc1cnc[nH]1)C(N)=O)C(C)C)c1ccccc1 (H-IS[Phg]VNLDAEFRH-NH2)
